Active and inactive are the calls of the source. The rule behind the calls is not given here. Residues, ends and D or L forms follow the SMILES beside them.
What was measured:
Type in all cases: cell-based
[1] = biological target: T1, Urokinase-type plasminogen activator/surface receptor (Homo sapiens, UniProt P00749+Q03405); experiment: Inhibition of high molecular weight fluorescent labelled urokinase-type plasminogen activator binding to uPAR in PMA-stimulated human U937 cells at 100 nM preincubated for 30 mins by flow cytometry; conditions: U-937
How it was run: (§1)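 U-937 cells were stimulated with 100 nM PMA (final) for 7–8 h at 37 °C, then resuspended at 1 × 10⁶ cells/mL in cold PBS (1 mM CaCl₂, MgCl₂) with 0.1% BSA, pH 7.4. Cells were pre-incubated with antagonist on ice for 30 min, then given 40 nM Alexa-488-HMW-uPA. After washing, cell fluorescence was read by dual-colour flow cytometry as % of the no-compound control; mean ± SD, n = 3.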

[2] = biological target: T1, Urokinase-type plasminogen activator/surface receptor; experiment: Inhibition of high molecular weight fluorescent labelled urokinase-type plasminogen activator binding to uPAR in PMA-stimulated human U937 cells at 10 nM preincubated for 30 mins by flow cytometry; conditions: U-937; how it was run: as §1
[3] = biological target: T1, Urokinase-type plasminogen activator/surface receptor; experiment: Inhibition of high molecular weight fluorescent labelled urokinase-type plasminogen activator binding to uPAR in PMA-stimulated human U937 cells at 10 uM preincubated for 30 mins by flow cytometry; conditions: U-937; how it was run: as §1
[4] = biological target: T1, Urokinase-type plasminogen activator/surface receptor; experiment: Inhibition of high molecular weight fluorescent labelled urokinase-type plasminogen activator binding to uPAR in PMA-stimulated human U937 cells at 100 uM preincubated for 30 mins by flow cytometry; conditions: U-937; how it was run: as §1
[5] = biological target: T1, Urokinase-type plasminogen activator/surface receptor; experiment: Inhibition of [125I]-labelled urokinase-type plasminogen activator binding to uPAR in human DU-145 cells by radioligand competition binding assay

Row | inhibition [1] | inhibition [2] | inhibition [3] | inhibition [4] | IC50 [5] | Compound
1 | 90% | 80% | – | – | – | N=C(N)NCCC[C@H](NC(=O)CNC(=O)[C@@H](N)CCC(=O)O)C(=O)CCl (HELM PEPTIDE1{E.G.R.[ClC[*:1]]}$$$$V2.0)
2 | – | – | 60% | 50% | – | C#CCNCC(=O)N(CC(=O)N(CC(N)=O)CC(=O)NC(c1ccc(OC)cc1)c1ccc(OC)cc1)c1ccc2ccccc2c1
3 | – | – | inactive | inactive | 0.8 nM | CC(=O)N[C@@H](Cc1c[nH]c2ccccc12)C(=O)Nc1cccc(-c2ccc(C(=O)N[C@@H](Cc3ccccc3)C(=O)O)cc2)c1

Source: ChEMBL document CHEMBL1765005, “Small molecule antagonists of the urokinase (uPA): urokinase receptor (uPAR) interaction with high reported potencies show only weak effects in cell-based competition assays employing the native uPAR ligand” (Bioorg Med Chem, 2011)
